Holding throughout (assay type): functional, organism-based
Details in all cases: Mycobacterium bovis BCG str. Pasteur 1173P2

Assay [1] concerns Mycobacterium tuberculosis variant bovis. Kind of assay: Inhibition of mycolic acid synthesis in Mycobacterium bovis BCG Pasteur 1173P2 sonicates assessed as inhibition of alphamycolates production by autoradiography. In outline:
(§1)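 BCG sonicate (3 mg protein) with 1 μCi [1,2-14C]acetate, ISO 0, 2 or 5 μg/ml final, ±purified EthA (up to 10 μg), 25 mM Tris-HCl pH 7.5; 10 min ice, 2 h 37°C; mycolic acid methyl esters by TLC (hexane:ethyl acetate 95:5) and autoradiography.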

The test system is the same in assay [2]. Briefly: Inhibition of mycolic acid synthesis in Mycobacterium bovis BCG Pasteur 1173P2 sonicates assessed as inhibition of ketomycolates production by autoradiography. In outline: as §1
Assay [3] has the same test system. Briefly: Inhibition of mycolic acid synthesis in Mycobacterium bovis BCG Pasteur 1173P2 sonicates assessed as inhibition of alphamycolates production using partially purified EthA as cofactor by autoradiography. The gist of the method:
as §1

For assay [4] the test system is unchanged. Kind of assay: Inhibition of mycolic acid synthesis in Mycobacterium bovis BCG Pasteur 1173P2 sonicates assessed as inhibition of ketomycolates production using partially purified EthA as cofactor by autoradiography. The gist of the method: as §1

Calls of active or inactive are those of the source. No cut-off for these calls is given here.

On to `CC(C)CCOc1ccc(NC(=S)Nc2ccc(OCCC(C)C)cc2)cc1` [TIOCARLIDE], for which the result in assay [1] and in assay [2] was Active. Also, the result in assay [3] and in assay [4] was inactive.
